Measurements as given in ChEMBL document CHEMBL1124902, “Hydroxyperfluoroazobenzenes: novel inhibitors of enzymes of androgen biosynthesis” (J Med Chem, 1990).

Legend:
[1] = molecular target: T1, Steroid 17-alpha-hydroxylase/17,20 lyase (Rattus norvegicus, UniProt P11715); test: Inhibition of 17-alpha-hydroxylase/17,20 lyase from rat testes microsomal preparation; format: microsomes, Testis
T1 sequence (P11715 whole entry): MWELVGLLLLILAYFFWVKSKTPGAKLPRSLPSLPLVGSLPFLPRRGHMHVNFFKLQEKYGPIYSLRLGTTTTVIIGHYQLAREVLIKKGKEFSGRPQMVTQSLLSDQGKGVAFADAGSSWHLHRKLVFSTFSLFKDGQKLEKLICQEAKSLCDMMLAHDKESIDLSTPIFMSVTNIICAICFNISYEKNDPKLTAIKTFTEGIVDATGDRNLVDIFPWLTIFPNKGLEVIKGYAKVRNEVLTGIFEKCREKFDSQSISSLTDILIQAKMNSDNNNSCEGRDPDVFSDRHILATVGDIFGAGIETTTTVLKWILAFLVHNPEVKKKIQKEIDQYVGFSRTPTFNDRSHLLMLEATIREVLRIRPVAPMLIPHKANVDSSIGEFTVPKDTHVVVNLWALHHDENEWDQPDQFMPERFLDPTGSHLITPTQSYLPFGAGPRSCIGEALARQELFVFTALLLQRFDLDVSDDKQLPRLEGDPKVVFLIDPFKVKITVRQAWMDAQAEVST
Outline: (§1)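 Rat testis microsomes as enzyme source. The assay contained 1 μM [³H]progesterone, 250 μM NADPH, a glucose-6-phosphate/G6P dehydrogenase regenerating system, 1 mM MgCl₂, 0.1 mM EDTA and 0.1 mM DTT in 50 mM sodium phosphate at pH 7.4, with 5% ethanol vehicle. Incubation ran 10 min at 37 °C. Substrate, 17α-OH-progesterone and product were quantified, giving separate hydroxylase and lyase steps. Each point was run in triplicate at ≥3 concentrations, and IC50 was taken from a Dixon linear regression.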

[2] = molecular target: T1, Steroid 17-alpha-hydroxylase/17,20 lyase; test: Percent inhibition of 17-alpha-hydroxylase/17,20 lyase of rat testes microsomes at 100 uM
[3] = molecular target: T2, Steroid 5-alpha-reductase (Rattus norvegicus, UniProt P24008+P31214); test: Inhibition of Testosterone-5 alpha-reductase activity at pH 6.6 from rat; B = no inhibition at the highest concentration tested (20 uM); format: protein assay
T2 sequence (P24008 whole entry): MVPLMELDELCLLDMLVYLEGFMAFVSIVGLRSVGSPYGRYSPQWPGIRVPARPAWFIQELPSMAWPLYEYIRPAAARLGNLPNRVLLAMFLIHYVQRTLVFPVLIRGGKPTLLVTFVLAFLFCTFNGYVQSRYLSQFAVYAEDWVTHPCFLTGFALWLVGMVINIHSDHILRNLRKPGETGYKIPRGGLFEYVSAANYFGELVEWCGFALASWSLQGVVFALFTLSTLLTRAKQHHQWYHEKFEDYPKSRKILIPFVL
T2 sequence (P31214 whole entry): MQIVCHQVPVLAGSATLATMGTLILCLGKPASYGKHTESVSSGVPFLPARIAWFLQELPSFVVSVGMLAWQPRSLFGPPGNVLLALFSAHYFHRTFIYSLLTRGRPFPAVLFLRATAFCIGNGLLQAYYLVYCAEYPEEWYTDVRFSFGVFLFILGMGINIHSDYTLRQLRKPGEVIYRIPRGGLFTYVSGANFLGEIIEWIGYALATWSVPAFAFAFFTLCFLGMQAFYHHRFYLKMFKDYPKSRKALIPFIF
Outline: (§2)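 Crude nuclear fraction (ca. 1.5 mg) from adult Wistar rat ventral prostate, in 50 mM potassium phosphate. The substrate was 5 μM testosterone with 4-[¹⁴C]testosterone, plus 1 mM NADPH and 1 mM DTT. Incubation ran 30 min at 37 °C and was stopped with ethyl acetate/HgCl₂. [¹⁴C]DHT was measured by TLC radioscan. Inhibitors were added in 2% DMSO at 1, 2, 5, 10 and 20 μM, with assays in duplicate.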

[4] = molecular target: T1, Steroid 17-alpha-hydroxylase/17,20 lyase; test: Inhibition of Steroid 17-alpha-hydroxylase/17,20 lyase from rat testes microsomal preparation; outline: as §1
[5] = molecular target: T1, Steroid 17-alpha-hydroxylase/17,20 lyase; test: Percent inhibition of Steroid 17-alpha-hydroxylase/17,20 lyase from rat testes microsomes at 100 uM
[6] = molecular target: T2, Steroid 5-alpha-reductase; test: Inhibition of Testosterone-5 alpha-reductase activity at pH 7.4 from rat; B = no inhibition at the highest concentration tested (20 uM); format: protein assay; outline: as §2
[7] = molecular target: T2, Steroid 5-alpha-reductase; test: Inhibition of rat testosterone-5 alpha-reductase activity at pH 6.6 from rat; format: protein assay; outline: as §2
[8] = molecular target: T2, Steroid 5-alpha-reductase; test: Inhibition of Testosterone-5 alpha-reductase activity at pH 7.4 from rat; format: protein assay; outline: as §2
[9] = molecular target: T1, Steroid 17-alpha-hydroxylase/17,20 lyase; test: Percent inhibition of Steroid 17-alpha-hydroxylase/17,20 lyase of rat testes microsomes at 100 uM
[10] = molecular target: T2, Steroid 5-alpha-reductase; test: Binding constant of Testosterone-5 alpha-reductase activity at pH 7.4; format: protein assay

`Oc1c(F)c(F)c(F)c(F)c1/N=N/c1c(F)c(F)c(F)c(F)c1F` was tested, and the IC50 [1] was 63 µM, the inhibition at 100 µM [2] was 62% and the IC50 [3] was “No inhibition”. It also gave an IC50 [4] of 16 µM and an inhibition at 100 µM [5] of 83%.

With `Oc1ccc(/N=N/c2ccccc2)cc1` the inhibition at 100 µM [2] was 6%, the IC50 [6] was “No inhibition” and the inhibition at 100 µM [5] was 0%.

In the case of `CC(=O)N1CCN(c2ccc(OCC3COC(Cn4ccnc4)(c4ccc(Cl)cc4Cl)O3)cc2)CC1` (stereo unspecified) [KETOCONAZOLE], the IC50 [1] is reported as 6 µM, the inhibition at 100 µM [2] is reported as 62% and the IC50 [4] is reported as 11 µM. The inhibition at 100 µM [5] was 48%.

With `c1ccc(/N=N/c2ccccc2)cc1` [AZOBENZENE] the inhibition at 100 µM [2] was 0%, the IC50 [6] was “No inhibition” and the inhibition at 100 µM [5] was 0%.

With `Fc1c(F)c(F)c(/N=N/c2c(F)c(F)c(F)c(F)c2F)c(F)c1F` the inhibition at 100 µM [2] was 4%, the IC50 [6] was “No inhibition” and the inhibition at 100 µM [5] was 0%.

`CC(=O)[C@H]1CC[C@H]2[C@@H]3CCC4=CC(=O)CC[C@]4(C)[C@H]3CC[C@]12C` [PROGESTERONE] gave an IC50 [7] of 1.6 µM and an IC50 [8] of 2.6 µM.

Work on `Fc1c(F)c(F)c2c(c1F)N=Nc1c(F)c(F)c(F)c(F)c1O2` yielded an IC50 [1] of 50 µM, an inhibition at 100 µM [2] of 67% and an IC50 [4] of 15 µM. For the same molecule, the inhibition at 100 µM [5] was 88%.

Work on `Oc1c(F)c(F)c(/N=N/c2c(F)c(F)c(F)c(F)c2F)c(F)c1F` yielded an IC50 [1] of 30 µM, an inhibition at 100 µM [9] of 76% and an IC50 [7] of 2 µM. For the same molecule, the IC50 [8] was 14 µM, the IC50 [4] was 33 µM and the inhibition at 100 µM [5] was 71%. The Ki [10] was 10 µM.

`Oc1c(F)c(F)c(/N=N/c2c(F)c(F)c(O)c(F)c2F)c(F)c1F` gave an inhibition at 100 µM [2] of 15%, an IC50 [7] of 0.79 µM and an IC50 [8] of 5 µM. For the same molecule, the inhibition at 100 µM [5] was 14% and the Ki [10] was 4 µM.
